≈ marks a conversion by molar mass, not a printed value. Calls of active or inactive are those of the source. The calls are words filed in the database; no cut-off is given here. Where only a bound is given, the exact number is not on record here.

One series has as its target Cathepsin S (Homo sapiens, UniProt P25774). Nature of the series: Inhibition of human recombinant cathepsin S by fluorometric assay. An outline of the steps:
(§1)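 Fluorometric inhibition assay with recombinant human enzymes. Cat K and Cat L used Z-Phe-Arg-AMC as substrate. Cat S used L-Leu-Leu-Arg-AMC as substrate. Values reported as IC50.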

The next series deals with Procathepsin L (Homo sapiens, UniProt P07711). The experiment in a line: Inhibition of human recombinant cathepsin L by fluorometric assay. Summed up: as §1
The next series has as its target T1, Cathepsin K (Homo sapiens, UniProt P43235).
T1 sequence (P43235 whole entry): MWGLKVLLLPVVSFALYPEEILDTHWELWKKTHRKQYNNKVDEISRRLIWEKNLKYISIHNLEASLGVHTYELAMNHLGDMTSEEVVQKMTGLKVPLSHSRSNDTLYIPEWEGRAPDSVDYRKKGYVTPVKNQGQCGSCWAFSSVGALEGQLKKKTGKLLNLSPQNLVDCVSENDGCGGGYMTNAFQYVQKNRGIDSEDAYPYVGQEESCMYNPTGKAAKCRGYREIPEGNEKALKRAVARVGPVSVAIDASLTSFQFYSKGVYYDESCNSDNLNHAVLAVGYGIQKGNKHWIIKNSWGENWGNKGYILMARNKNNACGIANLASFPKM
The experiment in a line: Inhibition of human recombinant cathepsin K by fluorometric assay. An outline of the steps:
as §1

The species named for the next series is Homo sapiens. The experiment in a line: Selectivity for human recombinant cathepsin S over human recombinant cathepsin L.
Series [1] can be described thus: Aqueous solubility at pH 6.8. The class given is physicochemical. Summed up: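 Thermodynamic solubility, measured at pH 6.8 and 25 °C.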
A short description of series [2]: Clearance in Sprague-Dawley rat at 1 mg/kg, iv and 3 mg/kg, po. The class given is ADME, organism-based. To be noted: in vivo. Summed up:
(§2)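 Male Sprague-Dawley rats, cassette dosing. Single iv dose of 1 mg/kg and po dose of 3 mg/kg. Clearance and half-life taken from iv data. Bioavailability and po AUC derived from both routes, with AUC dose-normalized to 1 mg/kg. Values are means of n = 3, with n = 2 for some iv groups.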

The nature of series [3]: Half life in Sprague-Dawley rat at 1 mg/kg, iv. The class given is ADME, organism-based. Set-up: dose 1 mg/kg, route intravenous. To be noted: in vivo. Summed up: as §2
Series [4] can be described thus: Bioavailability in Sprague-Dawley rat at 1 mg/kg, iv and 3 mg/kg, po. The class given is ADME, organism-based. To be noted: in vivo. Summed up: as §2
The target in series [5] is Cathepsin S (Mus musculus) (UniProt O70370). The experiment in a line: Inhibition of cathepsin S in mouse A20 cells assessed as invariant chain degradation at 1 uM. The class given is cell-based. Summed up: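 Mouse A20 cells treated at 1 µM. Cellular cathepsin S activity read out as degradation of invariant chain (Ii).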
Series [6] in a line: Clearance in Sprague-Dawley rat at 1 mg/kg, iv. Also on record: dose 1 mg/kg, route intravenous. To be noted: in vivo. The class given is ADME, organism-based. Summed up:
as §2

The test system of a further series is Rattus norvegicus. Nature of the series: Bioavailability in Sprague-Dawley rat at 1 mg/kg, iv. The class given is ADME, organism-based. As to conditions: in vivo. An outline of the steps: as §2

Chain of Cathepsin S (P25774 whole entry): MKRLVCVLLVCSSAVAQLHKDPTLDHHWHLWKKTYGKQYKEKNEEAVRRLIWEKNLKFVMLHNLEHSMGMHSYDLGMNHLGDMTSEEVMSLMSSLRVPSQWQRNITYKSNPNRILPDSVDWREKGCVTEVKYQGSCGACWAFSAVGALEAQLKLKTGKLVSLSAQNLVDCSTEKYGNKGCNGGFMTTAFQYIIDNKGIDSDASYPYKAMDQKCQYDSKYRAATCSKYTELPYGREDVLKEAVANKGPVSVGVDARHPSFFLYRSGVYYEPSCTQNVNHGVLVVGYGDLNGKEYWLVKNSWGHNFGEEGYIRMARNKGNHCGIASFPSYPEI
Chain of Procathepsin L (P07711 whole entry): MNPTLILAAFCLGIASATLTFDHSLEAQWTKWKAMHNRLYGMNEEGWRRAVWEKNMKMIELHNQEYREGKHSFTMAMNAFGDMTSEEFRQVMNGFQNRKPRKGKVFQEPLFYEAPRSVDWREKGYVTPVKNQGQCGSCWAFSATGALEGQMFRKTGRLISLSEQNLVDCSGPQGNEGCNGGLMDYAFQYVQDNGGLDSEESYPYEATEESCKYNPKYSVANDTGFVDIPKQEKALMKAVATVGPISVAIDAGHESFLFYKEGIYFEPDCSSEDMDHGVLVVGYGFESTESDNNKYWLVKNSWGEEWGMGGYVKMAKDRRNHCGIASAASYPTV

Take `CN1CCC(CCOc2nc(C#N)nc(NCC3CCC4(CC3)CC4)c2C(=O)NCCc2ccccc2)CC1`: the IC50 – broadly, the concentration at which inhibition is half-maximal – at Cathepsin S was less than 1 nM; on Procathepsin L, 10 nM.
For the molecule `N#Cc1ncc(C(=O)N[C@H](Cc2ccccc2)CN2CCCC2)c(NCC2CCC3(CC2)CC3)n1`, the half-maximal inhibitory concentration (IC50) was less than 1 nM on Cathepsin S, 44 nM on Cathepsin K and 150 nM at Procathepsin L. In addition, the Selectivity ratio in the series listed under Homo sapiens was more than 100. For the same molecule, the solubility – broadly, the dissolved amount per volume that the medium holds – in series [1] turned out to be 27 µg/mL (≈ 57.1 µM). The clearance in series [2] was 16.7 mL/min/kg. Also, the half-life (usually how long it takes for the measured level to halve) in [3] is 5.7 h. The bioavailability (usually dose-corrected exposure relative to a reference, in per cent) in [4] was 42%. For the same molecule, the outcome in series [5] was Active.
As to `N#Cc1ncc(C(=O)N[C@H](Cc2ccccn2)CN2CCCC2)c(NCC2CCC3(CC2)CC3)n1`, the IC50 on Cathepsin S stood at 4 nM; on Procathepsin L, 480 nM.
For `CNC(=O)c1c(NCC2CCC3(CC2)CC3)nc(C#N)nc1OCCC1CCN(C)CC1`, in that order: 2 nM and 120 nM.
In the case of `CC1(C)CCC(CNc2nc(C#N)ncc2C(=O)NCCc2ccccc2)CC1`, the IC50 is 93 nM at Cathepsin S, more than 3000 nM at Cathepsin K and more than 3000 nM at Procathepsin L.
Consider `CN1CCC(CCOc2cc(NCC3CCC4(CC3)CC4)nc(C#N)n2)CC1`, for which the concentration for half-maximal inhibition (IC50) worked out at 22 nM at Cathepsin S, 240 nM on Cathepsin K and 870 nM at Procathepsin L.
Regarding `CN1CCC(COc2nc(C#N)nc(NCC3CCC4(CC3)CC4)c2C(=O)NCc2ccccc2)CC1`, the IC50 was less than 1 nM on Cathepsin S and 64 nM at Procathepsin L.
For `C[C@@](Cc1ccccc1)(CN1CCCC1)NC(=O)c1cnc(C#N)nc1NCC1CCC2(CC1)CC2`, in that order: 21 nM and 840 nM.
On to `CN1CCC(CCOc2nc(C#N)nc(NCC3CCC4(CC3)CC4)c2Br)CC1`, for which the half-inhibitory concentration (IC50) on Cathepsin S was 2 nM; on Cathepsin K, 100 nM; on Procathepsin L it was 280 nM. Moreover, in [1], the solubility was 11 µg/mL (≈ 23.8 µM). This molecule also had a clearance in series [2] of 85 mL/min/kg. In series [3], this molecule gave a half-life of 4.6 h. In series [4], the bioavailability was 100%.
Consider `N#Cc1ncc(C(=O)NCCc2ccccc2)c(NCC2CCC(F)(F)CC2)n1`, for which the values for the half-maximal inhibitory concentration (IC50) on Cathepsin S, at Cathepsin K and at Procathepsin L were 22 nM, 130 nM and more than 3000 nM, respectively.
For `N#Cc1ncc(C(=O)NCCc2ccccc2)c(NC2CCCCC2)n1`, in that order: 130 nM, 10 nM and 1100 nM.
For `CN1CCC(CNC(=O)c2cnc(C#N)nc2NCC2CCC3(CC2)CC3)(c2ccccc2)CC1`, the IC50 stood at 6 nM at Cathepsin S, 170 nM on Cathepsin K and 700 nM at Procathepsin L. Also, the Selectivity ratio in the series filed under Homo sapiens was more than 100. In series [1], the solubility was found to be 89 µg/mL (≈ 188 µM). The clearance in series [6] was 173 mL/min/kg. The molecule also gave a half-life in series [3] of 3.3 h. For the same molecule, the F with Rattus norvegicus is listed as 100%. The outcome in series [5] was Active.
In the case of `CN(CC1CCCCC1)c1nc(C#N)ncc1C(=O)NCCc1ccccc1`, the half-maximal inhibitory concentration (IC50) on Cathepsin S was determined as 32 nM; at Cathepsin K, 36 nM; at Procathepsin L, 2000 nM.
Take `CN1CCC(Oc2nc(C#N)nc(NCC3CCC4(CC3)CC4)c2C(=O)NCc2ccccc2)CC1`: the IC50 at Cathepsin S amounted to 1 nM; on Procathepsin L, 100 nM.
Regarding `CN1CCC(NC(=O)c2cnc(C#N)nc2NCC2CCC3(CC2)CC3)(c2ccccc2)CC1`, the half-inhibitory concentration (IC50) on Cathepsin S came to 7 nM; on Procathepsin L it was 510 nM. Further, in the series filed under Homo sapiens, the Selectivity ratio was more than 100.
For the molecule `N#Cc1ncc(C(=O)NCCc2ccccc2)c(NCC2CCCCC2)n1`, the half-maximal inhibitory concentration (IC50) is 22 nM at Cathepsin S, 15 nM at Cathepsin K and more than 2000 nM at Procathepsin L.
For the molecule `CN1CCC(Cc2ccccc2)(NC(=O)c2cnc(C#N)nc2NCC2CCC3(CC2)CC3)CC1`, the results for the IC50 at Cathepsin S, on Cathepsin K and on Procathepsin L were 2 nM, 140 nM and 180 nM, respectively. Besides, the Selectivity ratio in the series listed under Homo sapiens was more than 100.
Regarding `CN1CCC(Oc2ccc(NC(=O)c3cnc(C#N)nc3NCC3CCC4(CC3)CC4)c(-c3ccccc3)c2)CC1`, the figures for the concentration for half-maximal inhibition (IC50) at Cathepsin S and on Procathepsin L were 3 nM and 840 nM, respectively. Also, the concentration in solution in series [1] (solubility) was 2 µg/mL (≈ 3.63 µM). Also, the clearance in [2] is 13.3 mL/min/kg. Moreover, the half-life in series [3] is more than 8 h. In [4], this molecule had a bioavailability of 66%. The result in series [5] was Active.
As to `N#Cc1ncc(C(=O)NCCc2ccccc2)c(OCC2CCCCC2)n1`, the half-inhibitory concentration (IC50) amounted to 14 nM at Cathepsin S, 9 nM on Cathepsin K and 780 nM at Procathepsin L.
For `N#Cc1ncc(C(=O)N[C@@H](Cc2ccccc2)CN2CCCC2)c(NCC2CCC3(CC2)CC3)n1`, in that order: 23 nM, 200 nM and 1500 nM.
Consider `CN1CCC(CCOc2nc(C#N)nc(NCC3CCC4(CC3)CC4)c2C(=O)NCc2ccccc2)CC1`, for which the 50% inhibitory concentration (IC50) was less than 1 nM on Cathepsin S and 270 nM at Procathepsin L.
Consider `COc1cc(NC(=O)c2cnc(C#N)nc2NCC2CCC3(CC2)CC3)c(-c2ccccc2)cc1OC`, for which the 50% inhibitory concentration (IC50) is 24 nM at Cathepsin S, more than 1000 nM at Cathepsin K and more than 3000 nM on Procathepsin L.
The like results for `N#Cc1ncc(C(=O)NCCc2ccccc2)c(NCC2CCC3(CC2)CC3)n1` were, in that order, 15 nM, more than 3000 nM and more than 3000 nM.

Source of the values: ChEMBL document CHEMBL1156562, “4-Amino-2-cyanopyrimidines: novel scaffold for nonpeptidic cathepsin S inhibitors” (Bioorg Med Chem Lett, 2008).
